Holding throughout (assay type): functional
Assay [1] has as its system Mus musculus. Briefly: Compound was administered at 62.5 p.p.m. in the diet of mice, for percent reduction of Nematospiroides dubius in mice. In short, it runs like this: (§1)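 Mouse infection test run by Baker's method, three mice per treated group. Worm counts are averaged per mouse, and percent reduction is derived from them. Reductions below 20% are recorded as 0.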

Assay [2] has as its system Mus musculus. Briefly: Compound was administered at 125 p.p.m. in the diet of mice, for percent reduction of Nematospiroides dubius in mice. In a few lines: as §1
Assay [3] has as its system Mus musculus. Nature of the assay: Compound was administered at 500 p.p.m. in the diet of mice, for percent reduction of Nematospiroides dubius in mice. In a few lines: as §1
Assay [4] has as its system Mus musculus. Briefly: Compound was administered at 1000 p.p.m. in the diet of mice, for percent reduction of Nematospiroides dubius in mice. In a few lines: as §1
Assay [5] has as its system Mus musculus. Briefly: Compound was administered at 250 p.p.m. in the diet of mice, for percent reduction of Nematospiroides dubius in mice. In short, it runs like this:
as §1

With `COC(=O)Nc1cn2cc(C(Cl)=C(Cl)Cl)ccc2n1`, the Reduction in the assay with Mus musculus [1] and in the assay on Mus musculus [2] was 94% throughout.

As for `COC(=O)Nc1cn2ccccc2n1`, the Reduction was 0% in the assay with Mus musculus [3] and 54% in the assay with Mus musculus [4].

For the molecule `COC(=O)Nc1cn2cc(Sc3ccccc3)ccc2n1`, the Reduction in the assay on Mus musculus [5] is on record as 98%; in the assay with Mus musculus [3] it was 100%; in the assay with Mus musculus [1] it was 0%; in the assay with Mus musculus [2] it was 38%.

With `COC(=O)Nc1cn2cc([S+]([O-])c3ccccc3)ccc2n1` (centres undefined), the Reduction amounted to 35% with Mus musculus [1] and 100% with Mus musculus [2].

In the case of `CCCSc1ccc2nc(NC(=O)OC)cn2c1`, the Reduction with Mus musculus [5] was 100%; in the assay with Mus musculus [1], 0%; in the assay on Mus musculus [2] it was 74%.

For the molecule `CCCOc1ccc2nc(NC(=O)OC)cn2c1`, the figures for the Reduction in the assay with Mus musculus [5], with Mus musculus [1] and in the assay with Mus musculus [2] were 74%, 0% and 44%, respectively.

With `COC(=O)Nc1cn2cc(C(=O)c3ccccc3)ccc2n1`, the Reduction in the assay on Mus musculus [3] and with Mus musculus [4] was 0% in each case.

Regarding `COC(=O)Nc1nc2cc(C(Cl)=C(Cl)Cl)ccc2[nH]1`, the Reduction turned out to be 99% in the assay on Mus musculus [5], 57% with Mus musculus [1] and 69% with Mus musculus [2].

With `CC(C)OC(=O)Nc1ccc2[nH]c(-c3cscn3)nc2c1` [CAMBENDAZOLE], the Reduction is on record as 73% in the assay on Mus musculus [5], 100% with Mus musculus [3], 0% with Mus musculus [1] and 0% in the assay with Mus musculus [2].

Take `c1ccc2[nH]c(-c3cscn3)nc2c1` [THIABENDAZOLE]: the Reduction worked out at 26% in the assay with Mus musculus [5], 86% in the assay on Mus musculus [3], 100% in the assay on Mus musculus [4] and 0% in the assay with Mus musculus [2].

The values are drawn from ChEMBL document CHEMBL1121770, “Substituted imidazo[2,3-alpha]pyridine-2-carbamate anthelmintics” (1981).
